What all share (assay type): functional
For assay [1], the species on record is Cavia porcellus. The experiment in a line: Effect on the contractile force of spontaneously beating atria from Reserpine-treated guinea pigs as percentage variation from the control at concentration of 10E-3 M. In outline: (§1)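 Atria from reserpine-treated guinea pigs (reserpine 2 mg/kg ip, 48 and 24 h before death; only tyramine-unresponsive preparations used). Bath solution at 29 °C, gassed 95% O2/5% CO2, pH 7.5, resting tension […]. After 90 min equilibration, compound added cumulatively, 5 min per concentration. Isometric developed-tension amplitude or beating rate given as % variation from untreated control. Mean ± SEM, 6-10 assays.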

The species entered for assay [2] is Cavia porcellus. The experiment in a line: Effect on the frequency rate of spontaneously beating atria from Reserpine-treated guinea pigs as percentage variation from the control at concentration of 10E-6 M. The gist of the method:
as §1

For assay [3], the species on record is Cavia porcellus. As to the kind of experiment: Compound was evaluated for its effect on the frequency rate of spontaneously beating atria from Reserpine-treated guinea pigs as percentage variation from the control at concentration of 3 x 10E-5 M. In outline:
as §1

Assay [4] is filed under the species Cavia porcellus. The experiment in a line: Effect on the frequency rate of spontaneously beating atria from Reserpine-treated guinea pigs as percentage variation from the control at concentration of 10E-5 M. In outline:
as §1

The species entered for assay [5] is Cavia porcellus. As to the kind of experiment: Compound was evaluated for its effect on the frequency rate of spontaneously beating atria from Reserpine-treated guinea pigs as percentage variation from the control at concentration of 3 x 10E-4 M. The gist of the method: as §1
The species named for assay [6] is Cavia porcellus. As to the kind of experiment: Effect on the contractile force of spontaneously beating atria from Reserpine-treated guinea pigs as percentage variation from the control at concentration of 3 x 10E-5 M. The gist of the method:
as §1

The species named for assay [7] is Cavia porcellus. The experiment in a line: Effect on the frequency rate of spontaneously beating atria from Reserpine-treated guinea pigs as percentage variation from the control at concentration of 10E-4 M. In outline:
as §1

Assay [8] is filed under the species Cavia porcellus. The experiment in a line: Effect on the contractile force of spontaneously beating atria from Reserpine-treated guinea pigs as percentage variation from the control at concentration of 10E-6 M. In outline: as §1
The species named for assay [9] is Cavia porcellus. As to the kind of experiment: Effect on the contractile force of spontaneously beating atria from Reserpine treated guinea pigs as percentage variation from the control at concentration of 10E-4 M. The gist of the method:
as §1

Assay [10] is filed under the species Cavia porcellus. The experiment in a line: Effect on the contractile force of spontaneously beating atria from Reserpine-treated guinea pigs as percentage variation from the control at concentration of 10E-5 M. The gist of the method: as §1
Assay [11] is filed under the species Cavia porcellus. As to the kind of experiment: Effect on the contractile force of spontaneously beating atria from Reserpine-treated guinea pigs as percentage variation from the control at concentration of 3 x 10E-6 M. In outline:
as §1

For assay [12], the species on record is Cavia porcellus. As to the kind of experiment: Compound was evaluated for its effect on the frequency rate of spontaneously beating atria from Reserpine-treated guinea pigs as percentage variation from the control at concentration of 3 x 10E-6 M. The gist of the method:
as §1

The species entered for assay [13] is Cavia porcellus. As to the kind of experiment: Effect on the contractile force of spontaneously beating atria from Reserpine-treated guinea pigs as percentage variation from the control at concentration of 3 x 10E-4 M. The gist of the method:
as §1

Assay [14] is filed under the species Cavia porcellus. As to the kind of experiment: Effect on the frequency rate of spontaneously beating atria from Reserpine-treated guinea pigs as percentage variation from the control at concentration of 10E-3 M. The gist of the method:
as §1

Take `CN(C)c1ncc(C(=O)O)c(C(F)(F)F)n1`: the Variation in the assay filed under Cavia porcellus [1] was 9.52%; in the assay listed under Cavia porcellus [2] it was 0%; in the assay listed under Cavia porcellus [3], -3.03%; in the assay filed under Cavia porcellus [4] it was -2.85%; in the assay filed under Cavia porcellus [5] it was -9.09%; in the assay filed under Cavia porcellus [6] it was 13.44%. The Variation in the assay filed under Cavia porcellus [7] is -3.03%; in the assay listed under Cavia porcellus [8] it was 2.25%; in the assay listed under Cavia porcellus [9] it was 14.03%; in the assay filed under Cavia porcellus [10], 9.45%; in the assay listed under Cavia porcellus [11], 6.15%; in the assay listed under Cavia porcellus [12] it was 0%. For the same molecule, the Variation is listed as 14.96% in the assay filed under Cavia porcellus [13] and -14.28% in the assay filed under Cavia porcellus [14].
`CCc1ccnc(N(C)C)n1`: the Variation in the assay filed under Cavia porcellus [1] was -84.45%; in the assay listed under Cavia porcellus [2], 0%; in the assay listed under Cavia porcellus [3] it was -4.77%; in the assay filed under Cavia porcellus [4], -3.03%; in the assay listed under Cavia porcellus [5], -28.91%; in the assay filed under Cavia porcellus [6] it was 9.21%. Also, the Variation is -14.95% in the assay filed under Cavia porcellus [7]; 5.39% in the assay filed under Cavia porcellus [8]; -10.54% in the assay listed under Cavia porcellus [9]; 15.05% in the assay listed under Cavia porcellus [10]; 9.91% in the assay filed under Cavia porcellus [11]; 0% in the assay filed under Cavia porcellus [12]. For the same molecule, the Variation was -43.95% in the assay filed under Cavia porcellus [13] and -42.41% in the assay filed under Cavia porcellus [14].
For `Nc1cc(-c2ccncc2)c[nH]c1=O` [INAMRINONE], the Variation was 23.12% in the assay filed under Cavia porcellus [1]; 0% in the assay filed under Cavia porcellus [2]; 1.5% in the assay listed under Cavia porcellus [3]; 0% in the assay listed under Cavia porcellus [4]; 7.2% in the assay listed under Cavia porcellus [5]; 4.5% in the assay listed under Cavia porcellus [6]. The Variation came out at 6.25% in the assay filed under Cavia porcellus [7]; 0% in the assay filed under Cavia porcellus [8]; 10.22% in the assay listed under Cavia porcellus [9]; 0.52% in the assay filed under Cavia porcellus [10]; 0% in the assay listed under Cavia porcellus [11]; 0% in the assay listed under Cavia porcellus [12]. The Variation is 19.03% in the assay listed under Cavia porcellus [13] and 9.87% in the assay filed under Cavia porcellus [14].
Regarding `CC(C)c1nc(N(C)C)ncc1C(=O)O`, the Variation in the assay listed under Cavia porcellus [1] is given as 23.17%; in the assay listed under Cavia porcellus [2], 0%; in the assay listed under Cavia porcellus [3], -10.71%; in the assay filed under Cavia porcellus [4], -3.13%; in the assay filed under Cavia porcellus [5], -17.58%; in the assay filed under Cavia porcellus [6], 7.79%. In addition, the Variation is recorded as -14.28% in the assay listed under Cavia porcellus [7]; 1.79% in the assay filed under Cavia porcellus [8]; 11.77% in the assay filed under Cavia porcellus [9]; 7.13% in the assay filed under Cavia porcellus [10]; 4.06% in the assay filed under Cavia porcellus [11]; -3.13% in the assay filed under Cavia porcellus [12]. In addition, the Variation in the assay filed under Cavia porcellus [13] is on record as 16.41%; in the assay filed under Cavia porcellus [14], -28.57%.
As to `COCc1nc(N(C)C)ncc1C(=O)OC`, the Variation in the assay filed under Cavia porcellus [1] is reported as 25.41%; in the assay filed under Cavia porcellus [2], 0%; in the assay listed under Cavia porcellus [3] it was 3.57%; in the assay filed under Cavia porcellus [4] it was 2.85%; in the assay filed under Cavia porcellus [5], 7.14%; in the assay listed under Cavia porcellus [6] it was 14.95%. Moreover, the Variation in the assay filed under Cavia porcellus [7] was found to be 7.14%; in the assay listed under Cavia porcellus [8] it was 3.04%; in the assay filed under Cavia porcellus [9], 16.95%; in the assay listed under Cavia porcellus [10], 11.14%; in the assay listed under Cavia porcellus [11], 6.93%; in the assay listed under Cavia porcellus [12], 0%. Besides, the values for the Variation in the assay listed under Cavia porcellus [13] and in the assay listed under Cavia porcellus [14] were 18.95% and 11.43%, respectively.
`COCc1nc(N(C)C)ncc1C(=O)O`: the Variation is 5.92% in the assay filed under Cavia porcellus [1]; 0% in the assay listed under Cavia porcellus [2]; -3.12% in the assay listed under Cavia porcellus [3]; 0% in the assay listed under Cavia porcellus [4]; -6.25% in the assay filed under Cavia porcellus [5]; 9.72% in the assay listed under Cavia porcellus [6]. Also, the Variation was -6.25% in the assay listed under Cavia porcellus [7]; 5.46% in the assay listed under Cavia porcellus [8]; 8.24% in the assay listed under Cavia porcellus [9]; 9.99% in the assay listed under Cavia porcellus [10]; 9.16% in the assay listed under Cavia porcellus [11]; 0% in the assay listed under Cavia porcellus [12]. Besides, the values for the Variation in the assay filed under Cavia porcellus [13] and in the assay listed under Cavia porcellus [14] were 8.19% and -9.37%, respectively.
On to `CCc1nc(N(C)C)ncc1C(=O)O`, for which the Variation in the assay filed under Cavia porcellus [1] is reported as 22.03%; in the assay listed under Cavia porcellus [2], 0%; in the assay listed under Cavia porcellus [3], 0%; in the assay listed under Cavia porcellus [4] it was 0%; in the assay filed under Cavia porcellus [5] it was -4.79%; in the assay filed under Cavia porcellus [6] it was 6.17%. The Variation in the assay listed under Cavia porcellus [7] was found to be 1.11%; in the assay listed under Cavia porcellus [8], 0%; in the assay listed under Cavia porcellus [9] it was 6.67%; in the assay filed under Cavia porcellus [10], 4.47%; in the assay filed under Cavia porcellus [11] it was 2.44%; in the assay listed under Cavia porcellus [12], 0%. Also, the figures for the Variation in the assay listed under Cavia porcellus [13] and in the assay listed under Cavia porcellus [14] were 14.69% and -7.69%, respectively.
Turning to `CC(C)c1ccnc(N(C)C)n1`, the Variation in the assay listed under Cavia porcellus [1] is on record as -100%; in the assay filed under Cavia porcellus [2], 0%; in the assay listed under Cavia porcellus [3], -17.26%; in the assay listed under Cavia porcellus [4], -5.15%; in the assay listed under Cavia porcellus [5], -41.66%; in the assay filed under Cavia porcellus [6], -28.95%. For the same molecule, the Variation in the assay listed under Cavia porcellus [7] is given as -41.66%; in the assay filed under Cavia porcellus [8], 0%; in the assay listed under Cavia porcellus [9], -68.77%; in the assay listed under Cavia porcellus [10] it was -8.84%; in the assay listed under Cavia porcellus [11] it was 0%; in the assay listed under Cavia porcellus [12] it was -5.15%. Further, the Variation was -86.36% in the assay listed under Cavia porcellus [13] and -100% in the assay filed under Cavia porcellus [14].
For the molecule `CCCc1nc(N(C)C)ncc1C(=O)O`, the Variation in the assay filed under Cavia porcellus [1] is 23.61%; in the assay listed under Cavia porcellus [2], 0%; in the assay filed under Cavia porcellus [3], -2.85%; in the assay filed under Cavia porcellus [4], -2.85%; in the assay filed under Cavia porcellus [5], -5.71%; in the assay filed under Cavia porcellus [6], 15.72%. The Variation in the assay filed under Cavia porcellus [7] is recorded as -2.85%; in the assay filed under Cavia porcellus [8] it was 5.38%; in the assay listed under Cavia porcellus [9], 18.35%; in the assay filed under Cavia porcellus [10], 11.21%; in the assay filed under Cavia porcellus [11] it was 8.66%; in the assay listed under Cavia porcellus [12], 0%. Further, the Variation in the assay filed under Cavia porcellus [13] is 19.73%; in the assay filed under Cavia porcellus [14], -4.28%.
In the case of `CN(C)c1ncc(C(=O)O)cn1`, the Variation in the assay listed under Cavia porcellus [1] was 9.64%; in the assay filed under Cavia porcellus [2], 0%; in the assay listed under Cavia porcellus [3] it was 3.44%; in the assay listed under Cavia porcellus [4], 3.12%; in the assay filed under Cavia porcellus [5], 3.44%; in the assay filed under Cavia porcellus [6] it was 10.48%. Further, the Variation is given as 3.44% in the assay filed under Cavia porcellus [7]; 3.76% in the assay filed under Cavia porcellus [8]; 9.39% in the assay filed under Cavia porcellus [9]; 7.54% in the assay filed under Cavia porcellus [10]; 6.36% in the assay filed under Cavia porcellus [11]; 0% in the assay listed under Cavia porcellus [12]. Also, the Variation came to 8.34% in the assay filed under Cavia porcellus [13] and 6.25% in the assay listed under Cavia porcellus [14].
In the case of `CCOC(=O)c1cnc(N(C)C)nc1C(=O)OCC`, the Variation was -100% in the assay listed under Cavia porcellus [1]; 0% in the assay listed under Cavia porcellus [2]; -7.41% in the assay listed under Cavia porcellus [3]; -4.76% in the assay listed under Cavia porcellus [4]; -55.55% in the assay listed under Cavia porcellus [5]; -5.33% in the assay filed under Cavia porcellus [6]. The Variation in the assay listed under Cavia porcellus [7] is reported as -40.77%; in the assay listed under Cavia porcellus [8], 0%; in the assay listed under Cavia porcellus [9], -48.31%; in the assay filed under Cavia porcellus [10], 0.54%; in the assay listed under Cavia porcellus [11] it was 2.18%; in the assay filed under Cavia porcellus [12] it was 0%. Besides, the Variation is given as -76.47% in the assay listed under Cavia porcellus [13] and -100% in the assay listed under Cavia porcellus [14].
As for `CCOC(=O)c1cnc(N(C)C)nc1-c1ccccc1`, the Variation is on record as -100% in the assay listed under Cavia porcellus [1]; 0% in the assay filed under Cavia porcellus [2]; 7.4% in the assay filed under Cavia porcellus [3]; 3.7% in the assay filed under Cavia porcellus [4]; -14.81% in the assay filed under Cavia porcellus [5]; 2.25% in the assay filed under Cavia porcellus [6]. Besides, the Variation in the assay listed under Cavia porcellus [7] was -3.7%; in the assay listed under Cavia porcellus [8], 1.73%; in the assay listed under Cavia porcellus [9] it was -40.74%; in the assay filed under Cavia porcellus [10], 12.05%; in the assay filed under Cavia porcellus [11], 10.24%; in the assay listed under Cavia porcellus [12], 0%. Besides, the Variation in the assay listed under Cavia porcellus [13] is recorded as -70.37%; in the assay listed under Cavia porcellus [14] it was -100%.
